# Reference: PubChem BioAssay AID623974 (Vanderbilt High Throughput Screening Facility, 2012)
# Calls of active or inactive are those of the source. The rule behind the calls is not given here.
# Target: G protein-activated inward rectifier potassium channel 2 (Homo sapiens) + G protein-activated inward rectifier potassium channel 3 (Homo sapiens) (UniProt P48051+Q92806)
# Experiment: GIRK2/3 channel activators by patch clamp, confirmation, GIRK activator project, HEK-293 hGIRK2/3, whole-cell voltage clamp, Ba2+-sensitive current (AID 623974)
# Procedure, shortened: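 Assay system – HEK-293 cells stably expressing human GIRK2/3 potassium channels · Doses – compound concentration series fitted by four-parameter logistic curve · Timing – recording 24–72 h post-plating · Detection – whole-cell patch clamp, -70 mV holding, barium subtraction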
# Sequence of G protein-activated inward rectifier potassium channel 2 (Homo sapiens) + G protein-activated inward rectifier potassium channel 3 (Homo sapiens) (P48051 whole entry, looked up): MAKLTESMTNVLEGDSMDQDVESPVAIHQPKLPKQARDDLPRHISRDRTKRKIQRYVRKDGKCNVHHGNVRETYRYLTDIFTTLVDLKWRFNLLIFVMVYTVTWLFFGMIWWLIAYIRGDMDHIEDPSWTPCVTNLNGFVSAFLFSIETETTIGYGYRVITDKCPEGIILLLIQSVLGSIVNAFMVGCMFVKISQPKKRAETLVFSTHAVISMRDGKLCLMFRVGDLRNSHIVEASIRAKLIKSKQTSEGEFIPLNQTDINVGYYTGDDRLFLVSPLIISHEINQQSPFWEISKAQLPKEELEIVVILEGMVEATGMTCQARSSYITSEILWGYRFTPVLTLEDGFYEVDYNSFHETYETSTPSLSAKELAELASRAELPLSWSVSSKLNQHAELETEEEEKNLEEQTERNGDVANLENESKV
# Sequence of G protein-activated inward rectifier potassium channel 2 (Homo sapiens) + G protein-activated inward rectifier potassium channel 3 (Homo sapiens) (Q92806 whole entry, looked up): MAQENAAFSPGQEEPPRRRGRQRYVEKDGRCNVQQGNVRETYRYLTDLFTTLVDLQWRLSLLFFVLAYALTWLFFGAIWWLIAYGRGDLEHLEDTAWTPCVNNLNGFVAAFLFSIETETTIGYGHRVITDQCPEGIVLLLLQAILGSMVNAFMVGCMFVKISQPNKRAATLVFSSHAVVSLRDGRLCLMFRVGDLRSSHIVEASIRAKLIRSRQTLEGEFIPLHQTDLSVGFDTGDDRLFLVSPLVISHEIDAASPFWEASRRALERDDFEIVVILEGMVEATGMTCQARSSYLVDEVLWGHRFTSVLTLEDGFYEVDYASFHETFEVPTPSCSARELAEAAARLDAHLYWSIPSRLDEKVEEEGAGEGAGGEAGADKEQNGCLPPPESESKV
smiles,measurement,value
Cc1cc(NC(=O)Nc2ccc(F)c(F)c2)n(-c2ccccc2)n1,outcome,inactive
